# Test results taken from paper PMC4433755 (Clinical cancer research : an official journal of the …, 2015).
# Key:
# [1] = tested on: metabolism of JNJ-38877605 in human 12000×g liver supernatant; type: in vitro ADME; conditions: 5 μM 3H-JNJ-38877605, human 12000×g liver supernatant
# Summary of the method: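 5 μM 3H-labelled test compound incubated with human 12000×g liver supernatant, with and without specific inhibitors of aldehyde oxidase/CYP2C8 or of CYP-450. Metabolites identified by LC-MS and quantified via the 3H label. Read-out is % inhibition of formation of each metabolite and of summed metabolite formation.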
# [2] = plasma metabolite profiling, man; type: in vivo, human; conditions: 60 mg, at about Cmax (1-4 h)
# [3] = plasma metabolite profiling, dog; type: in vivo; conditions: 3H-JNJ-38877605 2.5 mg/kg, at about Cmax (1-4 h)
# [4] = plasma metabolite profiling, rabbit; type: in vivo; conditions: 3H-JNJ-38877605 100 mg/kg, at about Cmax (1-4 h)
# [5] = plasma metabolite profiling, rat; type: in vivo; conditions: 3H-JNJ-38877605 2.5 mg/kg, at about Cmax (1-4 h)
# Fms = conditions: of 246 kinases tested; cited from earlier work
# c-Met Kinase = conditions: read-out: IC50 for c-Met Kinase in vitro; cited from earlier work
# [6] = 1-month non-GLP toxicology study in male rabbit, post-mortem kidney changes; type: in vivo; conditions: 1-month dosing; for Basophilia, corticotubular with basement membrane thickening, incidence / Dilatation, collecting ducts with amorphous material, incidence / Dilation, corticotubular, extending towards cortex, incidence / Fibrosis, cortical, incidence / Hypertrophy, corticotubular; with spicules and multinucleated cells, incidence: N 4
# [7] = metabolite formation in human liver microsomes; type: in vitro ADME; conditions: 5 μM 3H-JNJ-38877605, 120 min
# Summary of the method: (§1)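 Radiolabelled (3H) test compound was incubated with human liver subcellular fractions (microsomes or 12000 ×g supernatant). Metabolites were identified by LC-MS and quantified only where a reference standard or 3H label existed. Parallel incubations included specific inhibitors, quercetin (aldehyde oxidase/CYP2C8) or 1-aminobenzotriazole (CYP-450). Results were expressed as % inhibition of metabolite formation.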
# [8] = metabolite formation in human liver 12000 ×g supernatant; type: in vitro ADME; conditions: 5 μM 3H-JNJ-38877605, 120 min
# Summary of the method: as §1
# [9] = pharmacokinetics in humans, phase I study; type: in vivo, human; conditions: patients
# Summary of the method: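 Patients received oral test compound once daily in 21-day cycles: 60 mg starting dose, with 10-40 mg OD levels added later. Blood was sampled at pre-specified times from cycle 1 day 1. Parent and N-desmethyl metabolite M2 were quantified in plasma. Cmax, tmax, t1/2, AUC and terminal elimination rate were calculated.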
# [10] = phase I first-in-human dose escalation study, toxicity; type: in vivo
# [11] = group 2: 50 mg/kg 3/week (150 mg/kg/week)
# [12] = group 3: 100 mg/kg 1/week (100 mg/kg/week)
# [13] = group 4: 200 mg/kg 1/week (200 mg/kg/week)
# [14] = group 5: 100 mg/kg 3/week (300 mg/kg/week)
# [15] = group 6: 50 mg/kg 1/day (350 mg/kg/week)
smiles,measurement,setting,value
Nn1nnc2ccccc21 [1-aminobenzotriazole],"% inhibition of metabolite formation, M1/M2",[1],58%
same,"% inhibition of metabolite formation, M3",[1],1%
same,"% inhibition of metabolite formation, M4",[1],70%
same,"% inhibition of metabolite formation, UD (sum of all metabolite formation)",[1],19%
FC(F)(c1ccc2ncccc2c1)c1nnc2ccc(-c3cn[nH]c3)nn12 [M2],concentration in plasma,[2],3 ngeq/ml
same,concentration in plasma,[3],31 ngeq/ml
same,concentration in plasma,[4],6388 ngeq/ml
same,concentration in plasma,[5],136 ngeq/ml
O=c1c(O)c(-c2ccc(O)c(O)c2)oc2cc(O)cc(O)c12 [Quercetin],"% inhibition of metabolite formation, M1/M2",[1],75%
same,"% inhibition of metabolite formation, M3",[1],94%
same,"% inhibition of metabolite formation, M4",[1],73%
same,"% inhibition of metabolite formation, UD (sum of all metabolite formation)",[1],112%
Cn1cc(-c2ccc3nnc(C(F)(F)c4ccc5ncccc5c4)n3n2)cn1 [JNJ-38877605],selectivity for c-Met kinase relative to the next most potently inhibited kinase (Fms),Fms,> 833 fold
same,IC50,c-Met Kinase,4.7 nM
same,"Dilatation, collecting ducts with amorphous material, animals graded minimal",[6]; [11],3
same,"Dilatation, collecting ducts with amorphous material, animals graded moderate",[6]; [11],0
same,"Dilatation, collecting ducts with amorphous material, animals graded slight",[6]; [11],0
same,"Kidney weights, fold change vs control",[6]; [11],×0.93 fold
same,"Basophilia, corticotubular with basement membrane thickening, incidence",[6]; [11],2
same,"Dilatation, collecting ducts with amorphous material, incidence",[6]; [11],3
same,"Dilation, corticotubular, extending towards cortex, incidence",[6]; [11],0
same,"Fibrosis, cortical, incidence",[6]; [11],0
same,"Hypertrophy, corticotubular; with spicules and multinucleated cells, incidence",[6]; [11],1
same,"Dilatation, collecting ducts with amorphous material, animals graded minimal",[6]; [12],1
same,"Dilatation, collecting ducts with amorphous material, animals graded moderate",[6]; [12],0
same,"Dilatation, collecting ducts with amorphous material, animals graded slight",[6]; [12],3
same,"Basophilia, corticotubular with basement membrane thickening, incidence",[6]; [12],2
same,"Dilatation, collecting ducts with amorphous material, incidence",[6]; [12],4
same,"Dilation, corticotubular, extending towards cortex, incidence",[6]; [12],0
same,"Fibrosis, cortical, incidence",[6]; [12],0
same,"Hypertrophy, corticotubular; with spicules and multinucleated cells, incidence",[6]; [12],3
same,"Dilatation, collecting ducts with amorphous material, animals graded minimal",[6]; [13],0
same,"Dilatation, collecting ducts with amorphous material, animals graded moderate",[6]; [13],1
same,"Dilatation, collecting ducts with amorphous material, animals graded slight",[6]; [13],3
same,"Dilation, corticotubular, extending towards cortex, animals graded minimal",[6]; [13],2
same,"Dilation, corticotubular, extending towards cortex, animals graded slight",[6]; [13],1
same,"Fibrosis, cortical, animals graded minimal",[6]; [13],0
same,"Fibrosis, cortical, animals graded slight",[6]; [13],1
same,"Kidney weights, fold change vs control",[6]; [13],×1.20 fold
same,"Basophilia, corticotubular with basement membrane thickening, incidence",[6]; [13],4
same,"Dilatation, collecting ducts with amorphous material, incidence",[6]; [13],4
same,"Dilation, corticotubular, extending towards cortex, incidence",[6]; [13],3
same,"Fibrosis, cortical, incidence",[6]; [13],1
same,"Hypertrophy, corticotubular; with spicules and multinucleated cells, incidence",[6]; [13],4
same,"Dilatation, collecting ducts with amorphous material, animals graded minimal",[6]; [14],1
same,"Dilatation, collecting ducts with amorphous material, animals graded moderate",[6]; [14],1
same,"Dilatation, collecting ducts with amorphous material, animals graded slight",[6]; [14],2
same,"Dilation, corticotubular, extending towards cortex, animals graded minimal",[6]; [14],2
same,"Dilation, corticotubular, extending towards cortex, animals graded slight",[6]; [14],1
same,"Fibrosis, cortical, animals graded minimal",[6]; [14],2
same,"Fibrosis, cortical, animals graded slight",[6]; [14],0
same,"Kidney weights, fold change vs control",[6]; [14],×1.13 fold
same,"Basophilia, corticotubular with basement membrane thickening, incidence",[6]; [14],3
same,"Dilatation, collecting ducts with amorphous material, incidence",[6]; [14],4
same,"Dilation, corticotubular, extending towards cortex, incidence",[6]; [14],3
same,"Fibrosis, cortical, incidence",[6]; [14],2
same,"Hypertrophy, corticotubular; with spicules and multinucleated cells, incidence",[6]; [14],4
same,"Dilatation, collecting ducts with amorphous material, animals graded minimal",[6]; [15],0
same,"Dilatation, collecting ducts with amorphous material, animals graded moderate",[6]; [15],2
same,"Dilatation, collecting ducts with amorphous material, animals graded slight",[6]; [15],2
same,"Dilation, corticotubular, extending towards cortex, animals graded minimal",[6]; [15],2
same,"Dilation, corticotubular, extending towards cortex, animals graded slight",[6]; [15],1
same,"Fibrosis, cortical, animals graded minimal",[6]; [15],1
same,"Fibrosis, cortical, animals graded slight",[6]; [15],1
same,"Basophilia, corticotubular with basement membrane thickening, incidence",[6]; [15],4
same,"Dilatation, collecting ducts with amorphous material, incidence",[6]; [15],4
same,"Dilation, corticotubular, extending towards cortex, incidence",[6]; [15],3
same,"Fibrosis, cortical, incidence",[6]; [15],2
same,"Hypertrophy, corticotubular; with spicules and multinucleated cells, incidence",[6]; [15],4
same,formation of metabolites after incubation of JNJ-38877605,[7],12.8
same,formation of metabolites after incubation of JNJ-38877605,[8],26.0
same,accumulation after 21 days,[9]; oral OD,virtually no accumulation
same,plasma half-life,[9]; oral,short
same,time of Cmax after ingestion,[9]; oral,1.5 to 4 h
same,concentration in plasma,[2],111 ngeq/ml
same,concentration in plasma,[3],575 ngeq/ml
same,concentration in plasma,[4],22836 ngeq/ml
same,concentration in plasma,[5],1466 ngeq/ml
same,patients with grade 1 SCr increase,[10]; 40 mg OD,2/3
same,"serum creatinine (SCr) increase, CTCAE grade","[10]; 60 mg OD, all 5 subjects, asymptomatic",Grade 1
same,time to SCr increase after start of treatment,"[10]; 60 mg OD, in 4 patients",2 to 3 days
same,glomerular filtration rate by Cr51 measurement,"[10]; 1 patient, 40 mg cohort, cycle 1 day 21 (98 pre-treatment)",45 ml/min/1.73m^2
same,decrease of glomerular filtration rate by Cr51 measurement,"[10]; 1 patient, 40 mg cohort, pre-treatment to cycle 1 day 21",> 50%
same,renal toxicity,[10]; 10 and 20 mg OD,no indication of renal toxicity
